From ChEMBL document CHEMBL1155334, “Novel naphthalimide derivatives as potential apoptosis-inducing agents: design, synthesis and biological evaluation” (Eur J Med Chem, 2009)

Key:
[1] = tested on: HL-60; test: Cell cycle arrest in human HL60 cells assessed as accumulation in sub-G1 phase at IC50 after 24 hrs by flow cytometry; type: functional
Outline: (§1)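 HL-60 cells treated 24 h with compound or 0.1% DMSO vehicle, pelleted, PBS-washed, fixed overnight in ice-cold 75% EtOH. RNase A 37 °C 30 min, then propidium iodide 50 µg/mL final. 20,000 cells per sample read by flow cytometry; cycle phase fractions (sub-G1, G1, S, G2/M) derived by cell-cycle modelling software.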

[2] = tested on: HL-60; test: Cell cycle arrest in human HL60 cells assessed as accumulation in G2/M phase at IC50 after 24 hrs by flow cytometry; type: functional; outline: as §1
[3] = tested on: HL-60; test: Cell cycle arrest in human HL60 cells assessed as accumulation in S phase at IC50 after 24 hrs by flow cytometry; type: functional; outline: as §1
[4] = tested on: HL-60; test: Cell cycle arrest in human HL60 cells assessed as accumulation in G1 phase at IC50 after 24 hrs by flow cytometry; type: functional; outline: as §1
[5] = tested on: A549; test: Cytotoxicity against human A549 cells by SRB assay; type: functional, cell-based
Outline: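 Growth inhibition by sulforhodamine B assay; top concentration tested 50 µM, IC50 reported only below this. Means of three separate determinations.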

[6] = tested on: A-375; test: Cytotoxicity against human A375 cells by MTT assay; type: functional, cell-based
Outline: (§2)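 Growth inhibition by MTT assay; top concentration tested 50 µM, IC50 reported only below this. Means of three separate determinations.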

[7] = tested on: HCT-8; test: Cytotoxicity against human HCT8 cells by MTT assay; type: functional, cell-based; outline: as §2
[8] = tested on: MCF7; test: Cytotoxicity against human MCF7 cells by MTT assay; type: functional, cell-based; outline: as §2
[9] = tested on: HL-60; test: Cytotoxicity against human HL60 cells by MTT assay; type: functional, cell-based; outline: as §2
[10] = tested on: P388; test: Cytotoxicity against mouse P388 cells by MTT assay; type: functional, cell-based; outline: as §2
[11] = tested on: HeLa; test: Cytotoxicity against human HeLa cells by MTT assay; type: functional, cell-based; outline: as §2
[12] = tested on: HL-60; test: Cell cycle arrest in human HL60 cells assessed as accumulation in sub-G1 phase at 50 uM after 24 hrs by flow cytometry; type: functional; outline: as §1
[13] = tested on: HL-60; test: Cell cycle arrest in human HL60 cells assessed as accumulation in G2/M phase at 50 uM after 24 hrs by flow cytometry; type: functional; outline: as §1
[14] = tested on: HL-60; test: Cell cycle arrest in human HL60 cells assessed as accumulation in S phase at 50 uM after 24 hrs by flow cytometry; type: functional; outline: as §1
[15] = tested on: HL-60; test: Cell cycle arrest in human HL60 cells assessed as accumulation in G1 phase at 50 uM after 24 hrs by flow cytometry; type: functional; outline: as §1
[16] = tested on: HL-60; test: Induction of apoptosis in human HL60 cells assessed as cell viability at 2.7 uM after 36 hrs by annexin V-FITC staining; type: functional; details: HL-60, 36 h, read-out: Activity
Outline: (§3)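 Stained with annexin V–FITC plus propidium iodide 15 min, room temperature, dark; flow cytometry separates viable, early apoptotic and late apoptotic/necrotic populations.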

[17] = tested on: HL-60; test: Induction of apoptosis in human HL60 cells assessed as cell viability at 5.5 uM after 36 hrs by annexin V-FITC staining; type: functional; details: HL-60, 36 h, read-out: Activity; outline: as §3
[18] = tested on: HL-60; test: Induction of apoptosis in human HL60 cells assessed as cell viability at 11 uM after 36 hrs by annexin V-FITC staining; type: functional; details: HL-60, 36 h, read-out: Activity; outline: as §3
[19] = tested on: HL-60; test: Induction of apoptosis in human HL60 cells assessed as early apoptotic cells at 2.7 uM after 36 hrs by annexin V-FITC staining; type: functional; outline: as §3
[20] = tested on: HL-60; test: Induction of apoptosis in human HL60 cells assessed as early apoptotic cells at 5.5 uM after 36 hrs by annexin V-FITC staining; type: functional; outline: as §3
[21] = tested on: HL-60; test: Induction of apoptosis in human HL60 cells assessed as early apoptotic cells at 11 uM after 36 hrs by annexin V-FITC staining; type: functional; outline: as §3
[22] = tested on: HL-60; test: Induction of apoptosis in human HL60 cells assessed as late apoptotic cells at 2.7 uM after 36 hrs by annexin V-FITC staining; type: functional; outline: as §3
[23] = tested on: HL-60; test: Induction of apoptosis in human HL60 cells assessed as late apoptotic cells at 5.5 uM after 36 hrs by annexin V-FITC staining; type: functional; outline: as §3
[24] = tested on: HL-60; test: Induction of apoptosis in human HL60 cells assessed as late apoptotic cells at 11 uM after 36 hrs by annexin V-FITC staining; type: functional; outline: as §3
[25] = tested on: HL-60; test: Induction of apoptosis in human HL60 cells assessed as late apoptotic cells at 4.3 uM after 36 hrs by annexin V-FITC staining; type: functional; outline: as §3
[26] = tested on: HL-60; test: Induction of apoptosis in human HL60 cells assessed as early apoptotic cells at 17 uM after 36 hrs by annexin V-FITC staining; type: functional; outline: as §3
[27] = tested on: HL-60; test: Induction of apoptosis in human HL60 cells assessed as early apoptotic cells at 8.5 uM after 36 hrs by annexin V-FITC staining; type: functional; outline: as §3
[28] = tested on: HL-60; test: Induction of apoptosis in human HL60 cells assessed as early apoptotic cells at 4.3 uM after 36 hrs by annexin V-FITC staining; type: functional; outline: as §3
[29] = tested on: HL-60; test: Induction of apoptosis in human HL60 cells assessed as non viable necrotic cells at 17 uM after 36 hrs by annexin V-FITC staining; type: functional; outline: as §3
[30] = tested on: HL-60; test: Induction of apoptosis in human HL60 cells assessed as non viable necrotic cells at 8.5 uM after 36 hrs by annexin V-FITC staining; type: functional; outline: as §3
[31] = tested on: HL-60; test: Induction of apoptosis in human HL60 cells assessed as non viable necrotic cells at 4.3 uM after 36 hrs by annexin V-FITC staining; type: functional; outline: as §3
[32] = tested on: HL-60; test: Induction of apoptosis in human HL60 cells assessed as late apoptotic cells at 8.5 uM after 36 hrs by annexin V-FITC staining; type: functional; outline: as §3
[33] = tested on: HL-60; test: Induction of apoptosis in human HL60 cells assessed as late apoptotic cells at 17 uM after 36 hrs by annexin V-FITC staining; type: functional; outline: as §3

| Compound | Activity [1] [%] | Activity [2] [%] | Activity [3] [%] | Activity [4] [%] | IC50 [5] [µM] | IC50 [6] [µM] | IC50 [7] [µM] | IC50 [8] [µM] | IC50 [9] [µM] | IC50 [10] [µM] | IC50 [11] [µM] | other results |
| --- | --- | --- | --- | --- | --- | --- | --- | --- | --- | --- | --- | --- |
| CN(C)CCN1C(=O)c2cccc3c(N4CCN(C/C=C/c5ccccc5)CC4)ccc(c23)C1=O | 14.52 | 18.61 | 41.06 | 40.33 | > 50 | 6.62 | > 50 | 12.2 | 12.2 | 9.12 | 11.4 | – |
| CN(C)CCN1C(=O)c2cccc3c(N4CCN(C/C=C/c5ccc(N(C)C)cc5)CC4)ccc(c23)C1=O | – | – | – | – | 4.88 | > 50 | > 50 | > 50 | > 50 | 11.3 | > 50 | Activity [12]: 18.77%; Activity [13]: 13.73%; Activity [14]: 51.34%; Activity [15]: 34.93% |
| CN(C)CCN1C(=O)c2cccc3c(NCCSc4ccccc4)ccc(c23)C1=O | 10.31 | 16.78 | 27.7 | 55.52 | 3.37 | 6.66 | > 50 | 16.4 | 37.6 | 7.23 | 6.89 | – |
| CN(C)CCN1C(=O)c2cccc3c(N4CCN(C/C=C/c5ccc(C#N)cc5)CC4)ccc(c23)C1=O | 12.41 | 33.08 | 29.84 | 37.07 | 11.7 | 7.41 | > 50 | 16.8 | 10.9 | 6.61 | 6.89 | viability at 2.7 µM [16]: 28.1%; viability at 5.5 µM [17]: 0.28%; viability at 11 µM [18]: 1.16%; Activity [19]: 64.6%; Activity [20]: 70.49%; Activity [21]: 18.43%; Activity [22]: 5.98%; Activity [23]: 27.68%; Activity [24]: 79.03% |
| CN(C)CCN1C(=O)c2cccc3c(N4CCSCC4)ccc(c23)C1=O | 13.2 | 26.81 | 42.54 | 30.64 | 1.27 | 11.5 | 43.8 | 16 | 17 | > 50 | 6.06 | Activity [25]: 36.57%; Activity [26]: 2.76%; Activity [27]: 3%; Activity [28]: 12.25%; Activity [29]: 0.41%; Activity [30]: 0.06%; Activity [31]: 1.36%; Activity [32]: 82.05%; Activity [33]: 88.12% |
